# Test results from ChEMBL document CHEMBL4513216, “Probing the Open Global Health Chemical Diversity Library for Multistage-Active Starting Points for Next-Generation Antimalarials” (ACS Infect Dis, 2020).
# Assay: Toxicity liver stage against HepG2, at 10uM
# Assay type: cell-based
# Design: test concentration 10 uM, cell line HepG2-A16-CD81EGFP
# Details: human, HepG2-A16-CD81EGFP cells; read-out: INHIBITION
# How it was run: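 Uninfected HepG2-A16-CD81EGFP cells, 3 × 10^3 per well, 1536-well, plated on prespotted compound at 10 μM final, parasite-free screening media added to match infected plates; puromycin 10 μM positive, DMSO 0.5% negative; run in parallel with 48 h PbLuc assay at 37 °C, 5% CO2; viability by CellTiter-Glo luminescence, normalized to controls.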
row,Compound,cytotoxicity at 10 µM
1,O=S(=O)(CCN1CCCCC1Cn1cncn1)c1ccccc1 (stereo not given),10.4%
2,Cc1cccc(N2CCN(C(=O)c3c(C)nn(C)c3C)CC2)c1C,-7.28%
3,Cc1cnn(CC(C)NCc2ccc(OCC(N)=O)cc2)c1 (stereo not given),-11.7%
4,CN1CC(NC(=O)Cc2csc(C(C)(C)C)n2)CCC1=O (stereo not given),1.82%
5,c1cnc(N2CCC(c3n[nH]c4ncccc34)C2)nc1 (stereo not given),-4.47%
6,O=C(CSC1CCc2ccccc2NC1=O)NCc1ccccc1 (stereo not given),6.37%
7,Cc1cnn(CC2CCCN2C(=O)CCc2c(C)nn(C)c2C)c1 (stereo not given),0.407%
8,Cc1cccc2[nH]c(C3CCN(C(=O)c4ccc[nH]4)CC3)nc12,6.01%
9,CCn1c(C)nnc1CN(C)C1CCN(Cc2nnc(C3CC3)o2)C1 (stereo not given),-11.6%
10,O=C(NCc1ccccn1)[C@H]1COC[C@H]2CN(c3ncccn3)C[C@H]21,9.19%
11,CC(C)NC(=O)[C@H]1C[C@@H]2[C@@H](C1)OCCN2Cc1cnn(C)c1,5.68%
12,O=C(NCCCn1nc2ccccn2c1=O)NCCC1CCC1,5.47%
13,COc1cccc(N2CCN(C(=O)CN(C)c3cnccn3)CC2)c1,-15.2%
14,Cc1cc(NC(C)c2nncn2C2CCCC2)n2nc(C)c(C)c2n1 (stereo not given),13.7%
15,FC(F)(F)c1cccc(OC2CCN(Cc3c[nH]cn3)CC2)c1,-47.8%
16,CC(=O)N(Cc1noc(C2CC2)n1)C1CCN(CC(=O)NC2CC2)C1 (stereo not given),-3.67%
17,CCn1nc(C)c(CNC(=O)c2nnc3ccc(OC)cc3n2)c1C,6.58%
18,CC(C)CC(=O)Nc1c(-c2ccc(F)cc2)ncn1C,5.87%
19,Cc1ccnn1CCNC(=O)C1CCN(S(=O)(=O)c2ccc(F)cc2)C1 (stereo not given),-32%
20,O=C(c1ccccn1)N1CC[C@@H](N2CCOCC2)[C@@H]1Cc1ccccc1,-77.9%
21,Cc1nc(N2CCC3(CCCN(CC4CC4)C3=O)C2)c2sccc2n1 (stereo not given),42%
22,CCOC(=O)C1CCCCN1Cc1c[nH]nc1-c1ccc(F)cc1F (stereo not given),-0.545%

row,Compound,cytotoxicity at 10 µM
1,CSc1ccc(S(=O)(=O)NC2CNC(=O)C2)cc1 (stereo not given),-2.46%
2,Cc1ccc(C(=O)N2CCCC(N)CC2)cc1N1CCNC1=O (stereo not given),-4.35%
3,C=C(C)CNC(C)c1ccc(S(C)(=O)=O)c(F)c1 (stereo not given),0.563%
4,O=S(=O)(NCC1(O)CCOc2ccccc21)c1ccccc1Br (stereo not given),8.45%
5,CS(=O)(=O)Cc1ccc(C(=O)Nc2ccc3c(c2)C(=O)NC3)cc1,10.8%
6,CC(C)(CO)N1CCN(S(=O)(=O)CCCF)CC1,-4.3%
7,CCOc1ccc(NC(C)=O)cc1S(=O)(=O)Nc1ccon1,-10.8%
8,CCC(=O)N1CCN(C(=O)NCCOc2ccc3c(c2)CCC3)CC1,-7.57%
9,COCCN1CCC(Nc2ccc(C#N)cc2F)CC1,-3.68%
10,COc1ccc(CCC2CCCCN2)cc1OC (stereo not given),12.1%
11,COCCN(Cc1cc(O)nc2ccccc12)C(=O)NC(C)C,7.66%
12,Cc1nccc(NCc2cncc3c2CCN(CC2CCOC2)C3)n1 (stereo not given),-41.5%
13,Cc1ccc2oc(C(=O)N3CCCC(n4ccnc4C)C3)cc2n1 (stereo not given),-3.37%
14,CNC(=O)C1(C)CN(S(=O)(=O)c2cccc(OC)c2)CCO1 (stereo not given),-1.43%
15,Cc1c(C)n(-c2ccccn2)c2nc3c(c(N)c12)CCCC3,7.18%
16,CC1CCN(S(=O)(=O)N2CCCN(CC3CCCO3)CC2)CC1 (stereo not given),-5.15%
17,CN1CCN(C(=O)c2n[nH]c3c2CCN(Cc2nccs2)C3)CC1,-143%
18,CCc1cnc(CN(C)C2CCN(CCc3cccs3)C2)o1 (stereo not given),-16.8%
19,Cc1[nH]nc2ncc(C(=O)N3CCCC3c3noc(C(C)C)n3)cc12 (stereo not given),8.38%
20,COc1ccc2c(c1)C(C(=O)N(C)CCn1ccnc1C)CC(=O)N2 (stereo not given),-44.8%
21,Cc1nc(CN2CC3(CCN(c4nccs4)C3)CC2=O)cs1 (stereo not given),-0.646%
22,Cc1nc(C)n(CC2CCCN2Cc2nc(-c3ccoc3)no2)n1 (stereo not given),-8.48%

row,Compound,cytotoxicity at 10 µM
1,CCc1cnc(CN(C)C2CCN(CCCS(=O)(=O)NC)C2)o1 (stereo not given),7.82%
2,OCC1(O)CCN(Cc2ccc(C3CCCCO3)o2)CC1 (stereo not given),-5.95%
3,Clc1cnccc1N1CCCC2(CCCOC2)C1 (stereo not given),-2.35%
4,Cc1ccc(OC2(C(=O)O)CCN(C(=O)CCc3ccco3)CC2)cn1,1.33%
5,Cn1cnnc1C1CCCN(C(=O)c2cc(-c3ccccc3)on2)C1 (stereo not given),7.36%
6,COc1ccc(C(CNC(=O)Nc2cc(C)nn2C)N(C)C)cc1 (stereo not given),3.31%
7,CC(C)CCc1n[nH]c(C(=O)O)c1Cl,-5.47%
8,O=C(c1cnc(-c2cnccn2)s1)N1CCCC1Cn1cccn1 (stereo not given),-3.99%
9,Cn1c(C(=O)N2CC[C@@]3(O)CCCC[C@H]3C2)cc2ccccc21,-46.8%
10,Cc1ccc(N2CCCN(C(=O)c3cc(Cl)c[nH]3)CC2)nn1,-9.12%
11,COC[C@@]12CC[C@@H](N3CCOCC3)C[C@H]1CCN(c1ccc(Cl)cn1)C2,-5.14%
12,Cc1cnn(CC(C)NCc2ccc(OCc3ccncc3)cc2)c1 (stereo not given),3.15%
13,CC1(C(N)=O)CN(CC2CCC2)CCO1 (stereo not given),2.04%
14,O=C(NCCCOc1cccnc1)c1cn(CCc2ccccc2)nn1,-0.977%
15,Cc1cc(C)n(CC(=O)N2CCCCC2CCN2CCCC2=O)c(=O)n1 (stereo not given),5.09%
16,Cc1ccc(C(=O)N2Cc3c(CN4CCCCC4)nn(C)c3C2)o1,-1.94%
17,Cc1nnc(N2C[C@H](OCc3ccncc3)[C@H]3OCCC[C@H]32)s1,13.6%
18,Nc1nc2c(c(NCc3cnc4c(c3)CCC4)n1)CCNC2,1.98%
19,NC(=O)N1CCCC(C(=O)Nc2cccc(Cl)c2)C1 (stereo not given),8.16%
20,CC1(C)C(C(=O)NCCC2CN(Cc3c[nH]cn3)CCO2)C1(C)C (stereo not given),-3.67%
21,Cc1ccn(CCC(=O)N2CCOC(c3nc(-c4cccs4)no3)C2)n1 (stereo not given),7.03%
22,CCc1csc(C2CCCN(C(=O)c3ccc4[nH]nnc4c3)C2)n1 (stereo not given),-17.1%

row,Compound,cytotoxicity at 10 µM
1,Fc1ccc(CN2CCC(F)(F)C3(CCN(c4cnccn4)C3)C2)cc1 (stereo not given),8.62%
2,CCc1c(C)n(CCC#N)c2nc3ccccc3n2c1=O,2.73%
3,O=C(c1cccnc1)N1CCCC2(COCCN(c3ccccc3)C2)C1 (stereo not given),2.17%
4,CN1CC(C(=O)N(C)Cc2cc(-c3cccnc3)no2)NC1=O (stereo not given),-3.08%
5,CN(C)C(=O)c1cn[nH]c1C1CCCN1Cc1cncn1C (stereo not given),-1.89%
6,CC(Sc1nnc(C2CC2)n1CC(N)=O)c1ccc(F)c(Cl)c1 (stereo not given),4.26%
7,Cc1cccc(C(=O)NC(C)CN2CCCC2=O)n1 (stereo not given),-9.51%
8,CC(C)c1cc(N2CCCC3(CCN(C)C3)C2)ncn1 (stereo not given),-7.36%
9,Cc1cccc(N(CCC(N)=O)C(=O)c2cnccn2)c1,-1.74%
10,O=C(Nc1cccnc1N1CCSCC1)c1ccc2c(c1)OCO2,-6.14%
11,CC(C)c1nn(C)c(N(C)C)c1CNCCC(=O)NC1CCCC1,-6.63%
12,O=C(NCc1nn(-c2ccccc2)c2c1CCC2)NC1CCOCC1,-8.72%
13,Cc1ccc(C(N)c2cccc(S(C)(=O)=O)c2)cc1 (stereo not given),3.18%
14,Cn1nccc1C(=O)NCCN1CCC(O)(c2ccc(F)cc2)CC1,1.09%
15,CCN(CC)c1ccc(NS(=O)(=O)c2cnn(CC)c2)cn1,3.07%
16,CC1(NC(=O)Cc2cccs2)CCS(=O)(=O)C1 (stereo not given),8.39%
17,CN1CCCCC1C(=O)N1CCN(c2ccccc2C#N)CC1 (stereo not given),-6.85%
18,CCn1nccc1C(=O)Nc1nc(C)c(C(C)=O)s1,1.28%
19,CCN1CCC(N2CCC(C(=O)N(C)C)CC2)CC1,0.486%
20,Cc1nnc2n1CCN(Cc1nc(-c3ccoc3)no1)C2,-5.86%
21,COc1c(C2CCCN2Cc2nc(-c3ccco3)no2)c(C)nn1C (stereo not given),-10.2%
22,Cc1ccnc(NC(=O)CCNC(=O)c2ccccc2Cl)c1,-2.66%

row,Compound,cytotoxicity at 10 µM
1,CCN(Cc1cn(C)nc1-c1ccc2c(c1)OCCO2)CC1CCCO1 (stereo not given),2.85%
2,Cc1cccc(-c2noc(CN3CCn4c(nnc4C4CC4)C3)n2)c1,-9.03%
3,CC(C)(C)c1cc(C(=O)NCCn2nc3ccccn3c2=O)[nH]n1,-29.5%
4,COCCn1nc(C(=O)N(C)Cc2ccc3ccccc3c2)ccc1=O,-131%
5,O=C(c1cccs1)N1CC[C@H](O)[C@@H]1Cc1ccccc1,-5.99%
6,CCOCC(=O)Nc1ncn(Cc2cccc(Br)c2)n1,-5.53%
7,CNC(=O)C1Cn2ccnc2C2(CCN(CCF)CC2)O1 (stereo not given),-12.6%
8,CCc1cc(O)n2nc(C3CCCN3C(=O)c3ccccn3)cc2n1 (stereo not given),-0.805%
9,Cc1nc(CCN(C)C(=O)CN2CCCCCC2)no1,5.33%
10,Cc1nc(NCCc2ccc(Cl)cc2)cc(C(=O)N2CCOCC2)n1,-4.78%
11,Cn1cc(C(=O)N2CC[C@@]3(O)CCN(C(=O)C4CCCC4)C[C@H]3C2)cn1,-138%
12,O=C(c1ccsc1)N1CC[C@@H](N2CCOCC2)[C@@H]1Cc1ccccc1,-71.8%
13,CS(=O)(=O)NC1CCN(CCc2ccccc2)CC1,-1.76%
14,Cc1ccc(CN2C[C@@H]3[C@@H](C(=O)NCC4CC4)CCS(=O)(=O)[C@@H]3C2)cc1,-4%
15,O=C(O)c1ccccc1C1CCN(C2Cc3ccccc3C2)C1 (stereo not given),12.7%
16,O[C@@H]1C[C@@H](c2nc(-c3ccccc3)no2)N(Cc2ccncc2)C1,2.77%
17,CNC(=O)CN1CCN(C(=O)Nc2ccc(C)s2)CC1,-13.3%
18,CC(C)n1ccc(-c2cc(C(=O)N3CCCC3)c3ccccn23)n1,-2.7%
19,O=C(O)[C@H]1C[C@H](C(=O)NC2CC2)CN(Cc2ccc(-c3cc[nH]n3)s2)C1,2.89%
20,COCCn1c(-c2cccc(OC)c2)cnc1NC(=O)NC1CCCC1,12.3%
21,CCN1Cc2nccn2CC(COCc2csc(C)n2)C1 (stereo not given),3.86%
22,CNC(=O)c1cccc(C2CNCCN2C(C)=O)c1 (stereo not given),0.384%
